Laboratory results published in ChEMBL document CHEMBL4706633, “Design, Synthesis, and Biological Evaluation of a Series of Oxazolone Carboxamides as a Novel Class of Acid Ceramidase Inhibitors” (J Med Chem, 2020).
Values after ≈ are worked out from the molar mass of the structure shown. One block for each compound: values may come before it. Active and inactive are the calls of the source. No cut-off for these calls is given here.

Experiments:
Acid ceramidase [1] = biological target: T1, Acid ceramidase (Homo sapiens, UniProt Q13510); test: Inhibition of human acid ceramidase
T1 sequence (Q13510 whole entry): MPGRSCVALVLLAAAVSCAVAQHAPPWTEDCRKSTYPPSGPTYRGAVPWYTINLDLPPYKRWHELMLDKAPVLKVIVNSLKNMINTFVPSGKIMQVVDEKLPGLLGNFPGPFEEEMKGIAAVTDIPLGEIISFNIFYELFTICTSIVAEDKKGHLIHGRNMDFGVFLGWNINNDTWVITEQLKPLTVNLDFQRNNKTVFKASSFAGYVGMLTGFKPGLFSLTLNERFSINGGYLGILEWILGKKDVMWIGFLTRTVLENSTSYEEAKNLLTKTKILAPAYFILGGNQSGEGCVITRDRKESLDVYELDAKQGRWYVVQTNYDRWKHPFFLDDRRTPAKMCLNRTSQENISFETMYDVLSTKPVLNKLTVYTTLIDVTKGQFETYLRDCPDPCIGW

[2] = Kinetic solubility in pH 7.4 PBS buffer at 250 uM incubated for 1 hr by UPLC/MS analysis; assay type: physicochemical; conditions: read-out: Kinetic_solubility
Outline: (§1)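 Kinetic aqueous solubility was measured in PBS, pH 7.4. Metabolic stability was measured as t1/2 in mouse plasma and mouse liver microsomes, with microsomal data also given as % compound remaining at 1 h. Values are means of at least two independent experiments, each in two technical replicates.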

[3] = Half life in mouse plasma at 2 uM by LC/MS-MS analysis; assay type: ADME, cell-free; outline: as §1
[4] = Half life in mouse liver microsomes at 4.6 uM in presence of NADPH by LC/MS-MS analysis; assay type: ADME, Microsome; outline: as §1
[5] = Stability in mouse plasma at 2 uM after 120 mins by LC/MS-MS analysis; assay type: ADME, cell-free; conditions: read-out: Stabilty
Acid ceramidase [6] = biological target: T1, Acid ceramidase; test: Inhibition of human acid ceramidase using Rbm14-12 fluorogenic substrate incubated for 1 hr by fluorescence assay
[7] = Half life in pH 7 0.01M PBS buffer at 2 uM by LC/MS-MS analysis; assay type: physicochemical
[8] = Stability in mouse liver microsomes at 4.6 uM in presence of NADPH after 60 mins by LC/MS-MS analysis; assay type: ADME, Microsome; conditions: read-out: Stabilty; outline: as §1
[9] = biological target: T2, Acid ceramidase (Homo sapiens) (UniProt Q13510); test: Inhibition of human acid ceramidase at 1 to 10 uM using N-lauroyl ceramide incubated for 1 hr by LC/MS analysis; conditions: dose 1-10 µM
T2 sequence (whole entry): T1 sequence (Q13510 whole entry)

[10] = biological target: T2, Acid ceramidase (Homo sapiens); test: Inhibition of human acid ceramidase at 10 uM using N-lauroyl ceramide incubated for 1 hr by LC/MS analysis relative to control
[11] = biological target: T2, Acid ceramidase (Homo sapiens); test: Inhibition of acid ceramidase in human NCI-H460 cells at 25 uM relative to control; assay type: cell-based
Acid ceramidase [12] = biological target: T1, Acid ceramidase; test: Inhibition of acid ceramidase in human SK-OV-3 cell lysates; assay type: subcellular
Acid ceramidase [13] = biological target: T1, Acid ceramidase; test: Inhibition of acid ceramidase in human HL-60 cell lysates; assay type: subcellular
Acid ceramidase [14] = biological target: T1, Acid ceramidase; test: Inhibition of acid ceramidase in human HaCaT cell lysates; assay type: subcellular
[15] = biological target: T2, Acid ceramidase (Homo sapiens); test: Irreversible covalent inhibition of human acid ceramidase using N-lauroyl ceramide incubated for 1 hr by LC/MS analysis
[16] = biological target: T2, Acid ceramidase (Homo sapiens); test: Inhibition of human acid ceramidase at 5 uM using N-lauroyl ceramide incubated for 1 hr by LC/MS analysis relative to control
[17] = Half life in mouse plasma; assay type: ADME, cell-free; outline: as §1
[18] = biological target: T2, Acid ceramidase (Homo sapiens); test: Inhibition of human acid ceramidase using Rbm14-12 fluorogenic substrate incubated for 1 hr by fluorescence assay

SMILES: CCCCCCCCCCCCCC(=O)NCC(O)c1ccccc1 (centres undefined)
IC50 (Acid ceramidase [1]): 1290 nM

SMILES: O=C(NCCCCc1ccccc1)n1c(-c2ccccc2)coc1=O
half-life at 2 µM [7]: 0.167 h

SMILES: O=C(NCCCCc1ccccc1)n1c(-c2ccc(Cl)cc2)coc1=O
IC50 (Acid ceramidase [6]; read-out: IC50): 5 nM

SMILES: O=c1[nH]cc(-c2ccccc2)o1
IC50 (Acid ceramidase [6]): Not Active

SMILES: O=C(CCCCCc1ccccc1)n1cc(-c2ccccc2)oc1=O
inhibition [9]: inactive

SMILES: CCOCCNC(=O)n1cc(-c2ccccc2)oc1=O
solubility kinetic at 1 h, 250 µM [2]: 20 µM (≈ 5.53 µg/mL) | t1/2 [3]: 1.33 h | t1/2 [4]: < 0.083 h | IC50 (Acid ceramidase [6]; read-out: IC50): 2040 nM

SMILES: O=C(NCCCCc1ccccc1)N1C[C@H](c2ccccc2)OC1=O
inhibition [9]: inactive

SMILES: CCCCCCCCCCCCCCC[C@@H](O)[C@H](CO)NC(=O)CBr
IC50 (Acid ceramidase [1]): 52 nM

SMILES: O=C(NCCCCc1ccccc1)N1C[C@@H](c2ccccc2)OC1=O
inhibition [9]: inactive

SMILES: CCCCCCNC(=O)n1cc(F)c(=O)n(C(=O)OCC(C)C)c1=O
IC50 (Acid ceramidase [1]): 7.7 nM

SMILES: CCCCCCNC(=O)n1cc(Cl)c(=O)n(C(=O)OCC(C)C)c1=O
IC50 (Acid ceramidase [1]): 12.8 nM

SMILES: CCC(C)NC(=O)n1cc(-c2ccccc2)oc1=O (racemic)
inhibition [10]: 21%

SMILES: COc1ccc(/C=C/C(=O)c2c(-c3ccccc3)c3ccccc3[nH]c2=O)cc1
inhibition [11]: 44% | IC50 (Acid ceramidase [12]): 28000 nM | IC50 (Acid ceramidase [1]): 28000 nM

SMILES: CCCCCCCCCCCCCC(=O)N[C@H](C)[C@@H](O)c1ccccc1
IC50 (Acid ceramidase [13]): > 500000 nM | IC50 (Acid ceramidase [14]): 500000 nM

SMILES: N=C(N)Nc1ccc(CC(=O)Oc2ccc(-c3ccccc3)cc2)cc1
IC50 (Acid ceramidase [1]): 52000 nM

SMILES: CC(C)CNC(=O)n1cc(-c2ccccc2)oc1=O
solubility kinetic at 1 h, 250 µM [2]: < 1 µM | t1/2 [3]: > 2 h | t1/2 [4]: 0.833 h | remaining at 2 h, 2 µM [5]: 70% | IC50 (Acid ceramidase [6]; read-out: IC50): 1700 nM

SMILES: CCCCCNC(=O)n1c(-c2ccccc2)coc1=O
IC50 (Acid ceramidase [6]; read-out: IC50): 25 nM

SMILES: COCCCNC(=O)n1cc(-c2ccccc2)oc1=O
inhibition [10]: 53%

SMILES: O=C(Nc1ccccc1)n1cc(-c2ccccc2)oc1=O
inhibition [16]: 20%

SMILES: CCCCCCNC(=O)n1nc(C)cc1C(F)(F)F
half-life [17]: 9 min | IC50 (Acid ceramidase [1]): 14 nM

SMILES: CC(C)CNC(=O)n1cc(-c2ccc(F)c(C3CCN(C)CC3)c2)oc1=O
inhibition [10]: 26%

SMILES: CCCCCNC(=O)n1cc(-c2ccccc2)oc1=O
solubility kinetic at 1 h, 250 µM [2]: < 1 µM | t1/2 [3]: > 2 h | t1/2 [4]: < 0.083 h | remaining at 2 h, 2 µM [5]: 60% | IC50 (Acid ceramidase [6]; read-out: IC50): 39 nM

SMILES: CCCCCNC(=O)n1cc(-c2ccc(F)c(C3CCN(C)CC3)c2)oc1=O
IC50 (Acid ceramidase [6]; read-out: IC50): 1920 nM

SMILES: CCCCCCCC/C=C\CCCCCCCC(=O)NCCO [OLEOYLETHANOLAMIDE]
IC50 (Acid ceramidase [1]): 500000 nM

SMILES: CC(C)CNC(=O)n1cc(-c2ccc(F)cc2C2CCN(C)CC2)oc1=O
inhibition [10]: 38%

SMILES: CN1CCC(c2cc(F)ccc2-c2c[nH]c(=O)o2)CC1
inhibition [18]: inactive

SMILES: CN1CCC(c2cn(C(=O)NCCCCc3ccccc3)c(=O)o2)CC1
IC50 (Acid ceramidase [6]; read-out: IC50): 1400 nM

Results, then the compound that gave them:

solubility kinetic at 1 h, 250 µM [2]: 70 µM (≈ 30.3 µg/mL) | t1/2 [3]: > 2 h | t1/2 [4]: 0.5 h | remaining at 2 h, 2 µM [5]: 73% | IC50 (Acid ceramidase [6]; read-out: IC50): 153 nM
SMILES: CN1CCC(c2cccc(-c3cn(C(=O)NCCCCc4ccccc4)c(=O)o3)c2)CC1

remaining at 1 h, 4.6 µM [8]: 70% | solubility kinetic at 1 h, 250 µM [2]: 30 µM (≈ 13.5 µg/mL) | t1/2 [3]: > 2 h | t1/2 [4]: > 1 h | remaining at 2 h, 2 µM [5]: 80% | IC50 (Acid ceramidase [6]; read-out: IC50): 341 nM
SMILES: CN1CCC(c2cc(-c3cn(C(=O)NCCCCc4ccccc4)c(=O)o3)ccc2F)CC1

remaining at 1 h, 4.6 µM [8]: 51% | solubility kinetic at 1 h, 250 µM [2]: 60 µM (≈ 27.1 µg/mL) | t1/2 [3]: > 2 h | t1/2 [4]: > 1 h | remaining at 2 h, 2 µM [5]: 54% | IC50 (Acid ceramidase [6]; read-out: IC50): 337 nM
SMILES: CN1CCC(c2cc(F)ccc2-c2cn(C(=O)NCCCCc3ccccc3)c(=O)o2)CC1

IC50 (Acid ceramidase [6]; read-out: IC50): 59 nM
SMILES: O=C(NCCCCc1ccccc1)n1cc(-c2nccs2)oc1=O

solubility kinetic at 1 h, 250 µM [2]: < 1 µM | t1/2 [3]: 1.5 h | t1/2 [4]: 1 h | IC50 (Acid ceramidase [6]; read-out: IC50): 185 nM
SMILES: O=C(NCCCCc1ccccc1)n1cc(-c2ccc(F)cc2)oc1=O

inhibition [9]: inactive
SMILES: CN(CCCCc1ccccc1)C(=O)n1cc(-c2ccccc2)oc1=O

IC50 (Acid ceramidase [6]; read-out: IC50): 44 nM
SMILES: O=C(NCCCCc1ccccc1)n1cc(-c2cscn2)oc1=O

inhibition [9]: inactive
SMILES: O=C(OCCCCc1ccccc1)n1cc(-c2ccccc2)oc1=O

IC50 (Acid ceramidase [6]; read-out: IC50): 83 nM
SMILES: O=C(NCCCCc1ccccc1)n1cc(-c2ccc(Cl)cc2)oc1=O

remaining at 1 h, 4.6 µM [8]: 55% | solubility kinetic at 1 h, 250 µM [2]: < 1 µM | t1/2 [3]: 1 h | t1/2 [4]: > 1 h | IC50 (Acid ceramidase [6]; read-out: IC50): 70 nM
SMILES: O=C(NCCCCc1ccccc1)n1cc(-c2cccnc2)oc1=O

IC50 (Acid ceramidase [6]; read-out: IC50): 400 nM
SMILES: COc1ccc(-c2cn(C(=O)NCCCCc3ccccc3)c(=O)o2)cc1

IC50 (Acid ceramidase [6]; read-out: IC50): 69 nM
SMILES: Cc1c(-c2ccccc2)oc(=O)n1C(=O)NCCCCc1ccccc1

solubility kinetic at 1 h, 250 µM [2]: < 1 µM | t1/2 [3]: 0.667 h | t1/2 [4]: 0.167 h | IC50 (Acid ceramidase [6]; read-out: IC50): 25 nM
SMILES: O=C(NCCCCc1ccccc1)n1cc(-c2ccccn2)oc1=O

solubility kinetic at 1 h, 250 µM [2]: < 1 µM | t1/2 [3]: 0.667 h | t1/2 [4]: 1 h | IC50 (Acid ceramidase [6]; read-out: IC50): 32 nM
SMILES: O=C(NCCCCc1ccccc1)n1cc(-c2cnccn2)oc1=O

IC50 (Acid ceramidase [6]; read-out: IC50): 92 nM
SMILES: Cn1nc(-c2cn(C(=O)NCCCCc3ccccc3)c(=O)o2)c2ccccc21

solubility kinetic at 1 h, 250 µM [2]: < 1 µM | t1/2 [3]: > 2 h | t1/2 [4]: 0.5 h | remaining at 2 h, 2 µM [5]: 64% | IC50 (Acid ceramidase [6]; read-out: IC50): 341 nM
SMILES: COc1cccc(-c2cn(C(=O)NCCCCc3ccccc3)c(=O)o2)c1

remaining at 1 h, 4.6 µM [8]: 75% | solubility kinetic at 1 h, 250 µM [2]: < 1 µM | t1/2 [3]: 0.5 h | t1/2 [4]: > 1 h | IC50 (Acid ceramidase [6]; read-out: IC50): 18 nM
SMILES: O=C(NCCCCc1ccccc1)n1cc(-c2ccncc2)oc1=O

IC50 (Acid ceramidase [6]; read-out: IC50): 42 nM
SMILES: Cc1oc(=O)n(C(=O)NCCCCc2ccccc2)c1-c1ccccc1

remaining at 1 h, 4.6 µM [8]: 74% | solubility kinetic at 1 h, 250 µM [2]: < 1 µM | t1/2 [3]: > 2 h | t1/2 [4]: > 1 h | remaining at 2 h, 2 µM [5]: 64% | IC50 (Acid ceramidase [6]; read-out: IC50): 80 nM
SMILES: COc1cc(-c2cn(C(=O)NCCCCc3ccccc3)c(=O)o2)ccc1F

half-life at 2 µM [7]: > 12 h | solubility kinetic at 1 h, 250 µM [2]: < 1 µM | t1/2 [3]: < 0.083 h | t1/2 [4]: 0.667 h | inhibition [15]: Dose-dependent effect | IC50 (Acid ceramidase [6]; read-out: IC50): 90 nM
SMILES: O=C(NCCCCc1ccccc1)n1cc(-c2ccccc2)oc1=O

IC50 (Acid ceramidase [6]; read-out: IC50): 37 nM
SMILES: O=C(NCCCCc1ccccc1)n1cc(-c2cnc3ccccc3n2)oc1=O

IC50 (Acid ceramidase [6]; read-out: IC50): 177 nM
SMILES: COc1ccccc1-c1cn(C(=O)NCCCCc2ccccc2)c(=O)o1
